Laboratory results from ChEMBL document CHEMBL3872230, “Inhibition of the enzymes in the leukotriene and prostaglandin pathways in inflammation by 3-aryl isocoumarins” (Eur J Med Chem, 2016).
Active and inactive are the calls of the source. No cut-off for these calls is given here.

Tests used:
[1] = target: T1, Prostaglandin E synthase (Homo sapiens) (UniProt O14684); assay: Inhibition of mPGES1 in human HeLa cells assessed as reduction in TNF-alpha induced PGE2 production at 5 uM preincubated for 2 hrs followed by TNF-alpha addition for 24 hrs by ELISA; assay type: cell-based
T1 sequence (whole entry): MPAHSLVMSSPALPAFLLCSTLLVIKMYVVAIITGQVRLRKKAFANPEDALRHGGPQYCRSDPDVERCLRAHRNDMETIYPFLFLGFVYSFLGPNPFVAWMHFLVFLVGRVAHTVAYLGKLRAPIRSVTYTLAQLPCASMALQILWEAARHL
Summary of the method: (§1)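 Read-out was PGE2 released into the HeLa culture supernatant, measured with an ELISA kit.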

[2] = target: T2, Polyunsaturated fatty acid 5-lipoxygenase (Homo sapiens, UniProt P09917); assay: Inhibition of human recombinant 5-LOX expressed in Escherichia coli BL21 assessed as decrease in 5-HPETE production preincubated with enzyme followed by arachidonic acid substrate addition by UV-vis spectrophotometry
T2 sequence (P09917 whole entry): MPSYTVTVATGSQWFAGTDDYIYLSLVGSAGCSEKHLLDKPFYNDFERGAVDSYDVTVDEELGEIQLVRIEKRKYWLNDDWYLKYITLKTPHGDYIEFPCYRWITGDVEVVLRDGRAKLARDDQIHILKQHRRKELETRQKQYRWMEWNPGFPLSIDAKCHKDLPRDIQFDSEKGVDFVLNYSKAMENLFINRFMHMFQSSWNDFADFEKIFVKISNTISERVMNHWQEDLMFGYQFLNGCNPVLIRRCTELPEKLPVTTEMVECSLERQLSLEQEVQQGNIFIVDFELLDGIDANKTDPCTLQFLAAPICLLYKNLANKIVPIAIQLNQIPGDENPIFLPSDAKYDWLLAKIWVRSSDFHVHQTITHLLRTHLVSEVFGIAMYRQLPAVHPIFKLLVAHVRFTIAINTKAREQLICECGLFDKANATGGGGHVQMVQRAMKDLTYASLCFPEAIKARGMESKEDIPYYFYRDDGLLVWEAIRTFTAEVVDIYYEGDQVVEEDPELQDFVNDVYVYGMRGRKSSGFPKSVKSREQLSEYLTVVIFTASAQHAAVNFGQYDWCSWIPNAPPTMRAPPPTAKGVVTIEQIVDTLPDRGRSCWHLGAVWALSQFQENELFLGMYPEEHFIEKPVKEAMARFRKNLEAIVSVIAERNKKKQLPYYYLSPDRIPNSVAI

HeLa [3] = assay: Inhibition of COX-2 mRNA expression in human HeLa cells at 5 uM by RT-PCR method; assay type: functional, cell-based
Summary of the method: (§2)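 Real-time PCR on treated HeLa cells. mRNA levels were normalized to untreated cells and to β-actin, and significance was assessed by 2-way ANOVA.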

[4] = target: T3, Polyunsaturated fatty acid 5-lipoxygenase (Homo sapiens) (UniProt P09917); assay: Inhibition of human recombinant 5-LOX expressed in Escherichia coli BL21 assessed as decrease in 5-HPETE production at 50 uM preincubated with enzyme followed by arachidonic acid substrate addition by UV-vis spectrophotometry
T3 sequence (whole entry): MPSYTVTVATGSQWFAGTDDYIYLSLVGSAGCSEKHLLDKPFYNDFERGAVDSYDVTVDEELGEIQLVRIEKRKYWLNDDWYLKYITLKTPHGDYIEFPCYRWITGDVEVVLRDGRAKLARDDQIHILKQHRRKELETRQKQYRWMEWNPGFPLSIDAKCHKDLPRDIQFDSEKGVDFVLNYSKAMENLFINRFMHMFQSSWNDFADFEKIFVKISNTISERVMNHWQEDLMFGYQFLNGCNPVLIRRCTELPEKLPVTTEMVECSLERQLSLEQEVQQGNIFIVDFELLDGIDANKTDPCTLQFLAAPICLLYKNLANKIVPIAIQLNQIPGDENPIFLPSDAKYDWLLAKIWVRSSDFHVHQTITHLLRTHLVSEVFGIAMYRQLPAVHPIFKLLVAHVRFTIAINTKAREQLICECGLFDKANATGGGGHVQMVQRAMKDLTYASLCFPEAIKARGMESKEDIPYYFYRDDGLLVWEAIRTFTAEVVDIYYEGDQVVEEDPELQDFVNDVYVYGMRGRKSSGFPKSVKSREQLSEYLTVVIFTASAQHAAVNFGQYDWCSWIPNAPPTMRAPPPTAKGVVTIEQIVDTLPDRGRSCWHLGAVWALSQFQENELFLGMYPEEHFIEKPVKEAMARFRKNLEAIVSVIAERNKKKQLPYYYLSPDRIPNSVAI

Prostaglandin E synthase [5] = target: T4, Prostaglandin E synthase (Homo sapiens, UniProt O14684); assay: Inhibition of mPGES1 in human A549 cells assessed as reduction in PGE2 production; assay type: cell-based
T4 sequence (O14684 whole entry): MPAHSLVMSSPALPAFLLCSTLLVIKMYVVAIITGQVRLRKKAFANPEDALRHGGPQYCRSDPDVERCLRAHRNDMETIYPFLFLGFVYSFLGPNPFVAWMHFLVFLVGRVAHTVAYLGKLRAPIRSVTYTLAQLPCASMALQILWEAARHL

HeLa [6] = assay: Inhibition of mPGES1 mRNA expression in human HeLa cells at 5 uM by RT-PCR method; assay type: functional, cell-based; summary of the method: as §2
[7] = target: T5, Prostaglandin E synthase/G/H synthase 2 (Homo sapiens) (UniProt P35354+O14684); assay: Inhibition of COX-2/mPGES1 in human HeLa cells assessed as reduction in TNF-alpha induced PGE2 production at 5 uM after 15 mins followed by ELISA; assay type: cell-based
T5 sequence (P35354 whole entry, looked up, one chain of several): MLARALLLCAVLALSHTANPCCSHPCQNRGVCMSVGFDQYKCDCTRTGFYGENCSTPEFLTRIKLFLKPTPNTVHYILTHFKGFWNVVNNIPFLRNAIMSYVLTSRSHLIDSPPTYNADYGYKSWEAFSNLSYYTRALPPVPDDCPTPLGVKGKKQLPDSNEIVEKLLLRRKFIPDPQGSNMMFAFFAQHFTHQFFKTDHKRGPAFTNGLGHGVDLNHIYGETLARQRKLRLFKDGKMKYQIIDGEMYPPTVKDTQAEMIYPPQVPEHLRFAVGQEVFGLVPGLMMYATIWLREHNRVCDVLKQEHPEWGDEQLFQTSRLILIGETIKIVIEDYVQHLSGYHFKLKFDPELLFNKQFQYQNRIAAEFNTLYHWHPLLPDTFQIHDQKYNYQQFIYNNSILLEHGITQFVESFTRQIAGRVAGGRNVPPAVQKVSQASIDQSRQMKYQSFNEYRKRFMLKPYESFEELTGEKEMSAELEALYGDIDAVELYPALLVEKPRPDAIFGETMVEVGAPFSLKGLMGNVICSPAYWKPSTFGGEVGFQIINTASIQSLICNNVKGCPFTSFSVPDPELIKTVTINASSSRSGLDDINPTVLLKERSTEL
Summary of the method: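 TNF-treated HeLa cells were exposed to compound for 15 min without added arachidonic acid. PGE2 released into the culture supernatant was measured by ELISA.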

[8] = Cytotoxicity against human HeLa cells assessed as cell proliferation at 50 uM after 24 hrs by MTT assay; assay type: toxicity, cell-based; conditions: read-out: Activity
[9] = target: Prostaglandin G/H synthase 1 (Homo sapiens, UniProt P23219); assay: Inhibition of COX-1 (unknown origin)
Prostaglandin G/H synthase 1, sequence (P23219 whole entry): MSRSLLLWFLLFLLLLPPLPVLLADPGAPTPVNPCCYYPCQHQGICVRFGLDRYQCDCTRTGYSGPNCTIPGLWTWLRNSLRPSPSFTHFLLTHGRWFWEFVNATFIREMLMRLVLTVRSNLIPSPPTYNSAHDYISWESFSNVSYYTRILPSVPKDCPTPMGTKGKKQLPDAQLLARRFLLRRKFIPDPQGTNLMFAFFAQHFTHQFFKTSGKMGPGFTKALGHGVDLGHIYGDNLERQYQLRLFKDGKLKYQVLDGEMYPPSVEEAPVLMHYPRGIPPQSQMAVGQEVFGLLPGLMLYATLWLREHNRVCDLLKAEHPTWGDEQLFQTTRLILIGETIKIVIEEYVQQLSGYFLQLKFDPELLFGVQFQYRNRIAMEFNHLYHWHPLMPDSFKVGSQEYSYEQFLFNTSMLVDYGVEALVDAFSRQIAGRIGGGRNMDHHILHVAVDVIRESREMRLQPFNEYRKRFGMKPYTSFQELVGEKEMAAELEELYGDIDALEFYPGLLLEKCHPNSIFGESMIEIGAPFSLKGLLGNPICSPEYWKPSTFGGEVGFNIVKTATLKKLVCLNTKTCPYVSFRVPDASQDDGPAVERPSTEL

[10] = target: T5, Prostaglandin E synthase/G/H synthase 2 (Homo sapiens); assay: Inhibition of COX-2/mPGES1 in human HeLa cells assessed as reduction in TNF-alpha induced PGE2 production at 5 uM preincubated for 15 mins followed by arachidonic acid addition for 15 mins by ELISA; assay type: cell-based
Summary of the method: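 HeLa cells primed with TNF at 50 ng/ml to induce mPGES1, then exposed to compound for 15 min, then challenged with exogenous arachidonic acid for a further 15 min. PGE2 released into the culture supernatant was quantified by ELISA.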

Prostaglandin E synthase [11] = target: T4, Prostaglandin E synthase; assay: Inhibition of mPGES1 in human HeLa cells assessed as reduction in TNF-alpha induced PGE2 production preincubated for 2 hrs followed by TNF-alpha addition for 24 hrs by ELISA; assay type: cell-based; summary of the method: as §1
[12] = target: T1, Prostaglandin E synthase (Homo sapiens); assay: Inhibition of mPGES1 in human HeLa cells assessed as reduction in TNF-alpha induced PGE2 production at 50 uM preincubated for 2 hrs followed by TNF-alpha addition for 24 hrs by ELISA; assay type: cell-based; summary of the method: as §1
[13] = Antioxidant activity assessed as DPPH radical scavenging activity at 50 uM after 30 mins; assay type: functional

Compound | inhibition [1] | IC50 [2] | inhibition [4] | EC50 (Prostaglandin E synthase [5]) | inhibition [7] | IC50 [9] | inhibition [10] | IC50 (Prostaglandin E synthase [11]) | inhibition [12] | inhibition (HeLa [3]) | inhibition (HeLa [6]) | viability at 24 h, 50 µM [8] | Activity [13]
CC1(C)Cc2c(-c3ccccc3)c(-c3ccc(Cl)cc3)c(CC(=O)O)n2C1 [LICOFELONE] | 48% | 0.5 µM | 71% | 0.1 µM | 81% | 0.8 µM | 54.7% |  |  | Active | Active | 85% | 
O=c1oc(-c2ccccc2)cc2ccccc12 |  |  | 50% |  |  |  |  | 9.5 µM | 75% |  |  | 76.7% | 14%
CC(c1cc2ccccc2s1)N(O)C(N)=O (centres undefined) [ZILEUTON] |  |  |  |  |  |  |  |  | 50% |  |  | 78% | 33.6%
COc1ccc(-c2cc3ccccc3c(=O)o2)cc1O |  |  | 65.9% |  |  |  |  | 9.7 µM | 18% |  |  | 70.5% | 20%
O=c1oc(-c2ccc(O)cc2)cc2ccccc12 |  |  | 34.1% |  |  |  |  |  | 65% |  |  | 81.4% | 17%
O=c1oc(-c2ccccc2)cc2cccc(O)c12 |  |  | 55.3% |  |  |  |  |  | 60% |  |  | 75.6% | 13.4%

Continued, in another order:

inhibition [1] | IC50 [2] | inhibition [4] | EC50 (Prostaglandin E synthase [5]) | inhibition [7] | IC50 [9] | inhibition [10] | IC50 (Prostaglandin E synthase [11]) | inhibition [12] | Compound | inhibition (HeLa [3]) | inhibition (HeLa [6]) | viability at 24 h, 50 µM [8] | Activity [13]
 |  | 35.6% |  |  |  |  |  | 75% | COc1cc(-c2cc3cccc(O)c3c(=O)o2)ccc1O |  |  | 79.8% | 36.2%
 |  | 59.1% |  |  |  |  | 11.3 µM | 44% | COc1ccc(-c2cc3cccc(O)c3c(=O)o2)cc1O |  |  | 77.4% | 17.8%
 |  | 36.2% |  |  |  |  |  | 14% | COc1cc(O)c2c(=O)oc(-c3cc(OC)c(OC)c(OC)c3)cc2c1 |  |  | 60.5% | 15.4%
